Laboratory results published in ChEMBL document CHEMBL1144476, “Phenolic hydrazones are potent inhibitors of macrophage migration inhibitory factor proinflammatory activity and survival improving agents in sepsis” (J Med Chem, 2007).

Key:
[1] = biological target: T1, Macrophage migration inhibitory factor (Homo sapiens, UniProt P14174); assay: Inhibition of MIF tautomerase activity by spectrophotometric assay
T1 sequence (P14174 whole entry): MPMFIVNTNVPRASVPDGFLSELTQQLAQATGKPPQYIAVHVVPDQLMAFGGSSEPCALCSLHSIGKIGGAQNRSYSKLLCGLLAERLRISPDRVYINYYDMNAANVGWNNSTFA

Mus musculus [2] = species: Mus musculus; assay: Inhibition of LPS-induced TNFalpha release in […] macrophages after 16 hrs; type: functional
Summary of the method: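 […] macrophages (10⁵ cells) given compound at 0.01–100 μM 30 min before LPS stimulation; 16 h incubation, then TNF measured in culture supernatants by ELISA. Mean ± S.D, n=3.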

Mus musculus [3] = assay: Survival of CLP-induced BALB/c mouse at 4 mg/kg, ip after 3 days; type: functional; details: 72 h, route intraperitoneal
Summary of the method: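 Male Balb/C mice (~8 weeks) given cecal ligation with a single 22G puncture under ketamine/xylazine anaesthesia. Subcutaneous antibiotic and saline resuscitation were given right after surgery. Dosing was 4 mg/kg intraperitoneally in 20% DMSO/80% saline, started 24 h post-CLP and repeated twice daily on days 2 and 3. The vehicle group was handled the same way. Survival was scored with n=13 per group.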

| SMILES | IC50 [1] | Activity (Mus musculus [2]) | survival at 4 mg/kg (Mus musculus [3]) |
| --- | --- | --- | --- |
| COc1ccc(COC(=O)N/N=C/c2ccc(O)cc2)cc1 | 8 µM |  |  |
| CC(C)(C)OC(=O)N/N=C/c1ccc(O)cc1 | 5.5 µM |  |  |
| O=C(N/N=C/c1ccc(O)cc1)OCc1ccccc1 | 10 µM |  |  |
| CN(/N=C/c1ccc(O)cc1)c1ccccc1 | 300 µM |  |  |
| CCOC(=O)N/N=C/c1ccc(O)cc1 | 43 µM |  |  |
| N/N=C/c1ccc(O)cc1 | > 500 µM |  |  |
| COC(=O)N/N=C/c1ccc(O)cc1 | 55 µM |  |  |
| COc1ccc(N/N=C/c2ccc(O)c(F)c2)cc1 | 0.13 µM | Dose-dependent effect | 65% |

Now from value to molecule, other results behind:

| IC50 [1] | SMILES | Activity (Mus musculus [2]) | survival at 4 mg/kg (Mus musculus [3]) |
| --- | --- | --- | --- |
| 0.33 µM | COc1ccc(N/N=C/c2ccc(O)c(Br)c2)cc1 |  |  |
| 43 µM | CN/N=C/c1ccc(O)cc1 |  |  |
| 2.6 µM | Oc1ccc(/C=N/Nc2ccccc2)cc1 |  |  |
| 0.48 µM | COc1ccc(N/N=C/c2ccc(O)cc2)cc1 |  |  |
| 0.22 µM | COc1ccc(N/N=C/c2ccc(O)c(Cl)c2)cc1 |  |  |
